MrgX1 allo act: allosterically activates human MrgX1 receptor signaling. Q96LB2. 310,000 compounds, 0.63% hits. B-score at 10 µM. MrgX1-HEK293, Fluo-4 calcium flux, FDSS; hits give high values;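 active = plate-corrected calcium response at least 3 library SD above typical, normal starting fluorescence, not activating the receptor alone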;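 also: compound read alongside a low EC10 to EC30 dose of BAM8-22 agonist; peak minus trough fluorescence over baseline measured at the second addition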
Target sequence (Q96LB2 whole entry, looked up): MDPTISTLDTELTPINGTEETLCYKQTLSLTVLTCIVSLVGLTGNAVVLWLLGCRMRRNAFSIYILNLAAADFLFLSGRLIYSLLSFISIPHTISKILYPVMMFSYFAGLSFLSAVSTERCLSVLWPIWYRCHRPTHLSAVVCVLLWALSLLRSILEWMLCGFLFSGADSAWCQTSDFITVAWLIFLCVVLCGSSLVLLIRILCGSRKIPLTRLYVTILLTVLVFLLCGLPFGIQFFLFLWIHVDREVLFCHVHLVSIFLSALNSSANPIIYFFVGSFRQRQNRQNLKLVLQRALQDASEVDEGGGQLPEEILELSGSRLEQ
RGS4 block: human RGS4 inhibition. P49798. HEK293 M3R/RGS4 inducible, Fluo-4 calcium flux; hits give high values; triggered by carbachol at its EC20. B-score at 10 µM. 310,000 compounds, 0.45% hits;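 active = B-score, a plate-corrected calcium signal, over three deviations above library mean, with baseline fluorescence within five deviations of library mean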;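 also: RGS4 expression induced by doxycycline in cells with stable M3 receptor; B-score is computed from the integrated fluorescence ratio over baseline after carbachol; higher B-score means a larger calcium signal and so more RGS4 inhibition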
Target sequence (P49798 whole entry, looked up): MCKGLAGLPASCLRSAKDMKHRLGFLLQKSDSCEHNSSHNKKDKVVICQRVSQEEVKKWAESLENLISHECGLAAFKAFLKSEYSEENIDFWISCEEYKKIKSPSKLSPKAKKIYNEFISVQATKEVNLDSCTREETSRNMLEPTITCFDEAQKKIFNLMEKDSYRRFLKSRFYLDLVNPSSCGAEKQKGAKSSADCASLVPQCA
MrgX1 antagonist: human MrgX1 receptor antagonism, primary screen; Q96LB2; MRGX1-HEK293 calcium flux, Fluo-4, BAM8-22 antagonism; hits give low values; B-score at 10 µM; 310,000 compounds, 1.3% hits; AID 588676;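 active = calcium-response B-score plate-corrected more than 3 library SD below zero, starting fluorescence within 5 deviations, no agonist response on first addition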;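 also: peak minus trough fluorescence over baseline after final BAM8-22 challenge near maximal dose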
MrgX1 ag: human MrgX1 receptor agonism, primary screen; MrgX1-HEK293 cells, Fluo-4 calcium fluorescence, agonist mode; hits give high values; B-score at 10 µM; 310,000 compounds, 0.44% hits; AID 588627;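 active = calcium response B-score plate-corrected fluorescence ratio at least 3 library SD, with starting fluorescence B-score inside 5 SD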
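Assay system: stable human MrgX1 HEK293 cell line. Quantity: 15,000 cells per well. Schedule: cells plated overnight, dye loaded 0.5 h 37 °C, 0.5 h room temperature. Detection: Fluo-4 NW calcium-flux fluorescence, kinetic read. Read-out basis: peak-minus-minimum fluorescence over baseline, converted to B scores. Control set: positive and negative control wells on each plate.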
RGS4 pot: RGS4 potentiation or activation | HEK293 M3R/inducible RGS4, carbachol calcium flux Fluo4; hits give low values | B-score at 10 µM | 310,000 compounds, 0.92% hits | AID 463111;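 active = B-score of the integrated calcium signal more than 4 SD below the library mean, with starting fluorescence not abnormally high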;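 also: negative B-score means reduced calcium response which marks RGS4 activation or potentiation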
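Test system: HEK293 cells with stable M3R and inducible RGS4; also added: carbachol at ECmax as muscarinic agonist stimulus; schedule: dye loading 30 min 37 °C, buffer rest 30 min RT; technique: kinetic calcium fluorescence imaging with Fluo4-AM dye, 2 µM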
MrgX1 PAM conf: human MrgX1 positive allosteric modulation, re-confirmation; shares compounds with MrgX1 allo act; 1,200 compounds, 13% hits; MrgX1-HEK293, Fluo-4 calcium fluorescence, FDSS; activation (ratio percentage), % at 10 µM;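 active = ratio at least 3 SD above the weak peptide control, stable starting fluorescence, no direct agonism earlier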;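 also: compound followed by low BAM8-22 agonist challenge near EC20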
MrgX1 antag conf: reconfirmed antagonist of human MrgX1 receptor signaling; remaining BAM8-22 calcium response % of control (hits give low values), % at 10 µM; MrgX1-HEK293, BAM8-22 calcium flux, Fluo-4; hits give low values; shares compounds with MrgX1 antagonist; AID 602420; 2,300 compounds, 19% hits;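 active = remaining agonist calcium response no higher than 100% minus 3 SD of agonist-only control wells, with starting fluorescence near control levels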;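 also: agonist BAM8-22 given at a near maximal EC90 to ECmax level; peak minus minimum fluorescence divided by baseline after agonist addition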
HEK293 Ca flux: activity in parental HEK293 cells lacking MrgX1. Fluo-4 calcium fluorescence, FDSS. shares compounds with MrgX1 antagonist. fluorescence ratio F(max-min)/F0 at 10 µM. 4,000 compounds, 2% hits;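 active = duplicate-averaged calcium fluorescence ratio at least three times the standard deviation of buffer wells, a nonspecific response in parental cells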
HEK293 Ca counter: MrgX1 allosteric activator counter-screen hit in parental HEK293 cells; parental HEK293 calcium flux, Fluo-4 fluorescence ratio; hits give high values; 4,000 compounds, 0.4% hits; fluorescence ratio F(max-min)/F0 at 10 µM; shares compounds with MrgX1 antagonist;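 active = calcium fluorescence ratio, averaged over duplicates, at least 3 SD of the buffer-well ratio, meaning a nonspecific response in receptor-free cells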;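 also: untransfected parental HEK293 lacking MrgX1 used as counterscreen for MrgX1 allosteric activators; fluorescence change taken during the second addition on a kinetic imager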
HEK293 Ca cntr2: counter-screen for MrgX1 activators: effect in parental HEK293 cells; shares compounds with MrgX1 antagonist; Fluo-4 calcium fluorescence (FDSS); hits give high values; fluorescence ratio F(max-min)/F0 at 10 µM; 4,000 compounds, 8.7% hits; AID 624115;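 active = calcium fluorescence ratio at least three times the spread of buffer wells, meaning a non-specific response in parental cells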
* marks the source's active call; other numbers are inactive results; i = inactive; . = not tested or not shown. Most compounds without a hit are left out; they make up all but 3.5% or so of the library.

SMILES	MrgX1 allo act	RGS4 block	MrgX1 antagonist	MrgX1 ag	RGS4 pot	MrgX1 PAM conf	HEK293 Ca flux	HEK293 Ca counter	HEK293 Ca cntr2	others
CC1CCc2c(C(=O)Nc3ccccn3)csc2C1 (stereo not given)	8.28*	i	i	i	i	i	i	i	i
CN(C)C(CNC(=O)CCCN1C(=O)c2cccc3cccc(c23)C1=O)c1ccccc1 (stereo not given)	i	i	i	i	i	.	.	.	.
O=C(c1ccccc1)N1CCN(c2ccc([N+](=O)[O-])cc2-n2cccc2)CC1	i	i	i	i	i	.	.	.	.
O=C(Nc1nnc(Cc2ccccc2)s1)C1CCN(C(=O)c2ccco2)CC1	i	i	i	i	i	.	.	.	.
CC(=O)Oc1ccc(C(=O)Nc2ccccc2C(=O)Nc2cccc(C(=O)O)c2)cc1	10.2*	i	i	i	i	i	i	i	i
Cc1cccc(C(=O)OC(C)C(=O)NC(=O)NC2CCCCC2)c1O (stereo not given)	i	i	i	i	i	.	.	.	.
COc1ccc(C(=O)C(=O)c2ccc(OCCO)cc2)cc1	i	i	i	i	i	.	.	.	.
COc1ccc(N/C(C)=C/C(=S)Nc2ccccc2)cc1	26.6*	i	i	i	i	i	i	i	i
COc1cccc(CNc2cccc(C(F)(F)F)c2)c1O	35.5*	i	i	i	i	10.3%*	i	i	i
CCCn1c(=O)c(C(=O)Nc2cccc(C)c2)c(O)c2ccccc21	7.16*	i	i	i	i	i	i	i	i
COc1ccc2[nH]c(C(=O)N3CCC(Cc4ccccc4)CC3)cc2c1	i	i	i	i	i	.	.	.	.
CC(C)CNC(=S)N1CCC(Cc2ccccc2)CC1	i	i	i	i	i	.	.	.	.
CCCN(C(=O)CSc1nc2ccccc2n1CC)C1CCS(=O)(=O)C1 (stereo not given)	i	i	i	i	i	.	.	.	.
COc1ccc(Nc2cccc3ccccc23)cc1	21.1*	i	i	i	i	i	i	i	i
Cc1ccc(N=Cc2sc(O)c3ccccc23)cc1	6.99*	i	-6.89*	i	i	i	i	i	i	MrgX1 antag conf=75.3%*
CCN1C(=O)CCC(C(=O)O)C1c1ccc(OC)cc1 (stereo not given)	i	i	i	i	i	.	.	.	.
Cc1cc(NC(=O)C2CCN(S(=O)(=O)c3cnc[nH]3)CC2)ccc1Br	i	i	i	i	i	.	.	.	.
O=C(CN1C(=O)C2C3CC(C(Br)C3Br)C2C1=O)N1CCN(Cc2ccccc2)CC1 (stereo not given)	7.75*	i	i	i	i	i	i	i	i
COC(=O)c1sccc1NC(=O)CNC(=O)c1ccccc1	i	i	i	i	i	.	.	.	.
O=C1COc2ccc(S(=O)(=O)NCc3ccc(Cl)cc3)cc2N1	6.53*	i	i	i	i	i	i	i	i
O=C1COc2ccc(S(=O)(=O)NCCc3ccccc3)cc2N1	i	i	i	i	i	.	.	.	.
CCOC(=O)c1cnc(-c2ccccc2)nc1N	10.1*	i	i	i	i	i	i	i	i
CC(/C=N/n1c(-c2ccc(C)cc2)n[nH]c1=S)=C\c1ccco1	i	i	i	i	i	.	.	.	.
CCN(CC)S(=O)(=O)c1cc(Br)c(C)cc1OC	8.64*	i	i	i	i	i	i	i	i
COc1ccc(OC)c(Nc2nc3nonc3nc2N2CCCC(C)C2)c1 (stereo not given)	i	i	-5.48*	i	i	.	i	i	i	MrgX1 antag conf=i
SMILES	MrgX1 allo act	RGS4 block	MrgX1 antagonist	MrgX1 ag	RGS4 pot	MrgX1 PAM conf	HEK293 Ca flux	HEK293 Ca counter	HEK293 Ca cntr2	others
O=C(Cc1cccs1)NCc1cccc(F)c1	i	i	i	i	i	.	.	.	.
Cc1cccc2cc(/C=C/C(=O)c3ccco3)c(Cl)nc12	i	i	i	i	i	.	.	.	.
CC(=O)Nc1ccc(N/C(N)=N/c2nc(C)cc(C)n2)cc1	i	i	i	i	i	.	.	.	.
c1ccc(-c2cn(-c3ccccc3)c3ncnc(N4CCCCC4)c23)cc1	i	i	i	i	i	.	.	.	.
CCCn1c(=O)c(C(=O)NCCCc2ccccc2)c(O)c2ccccc21	6.76*	i	i	i	i	i	i	i	i
Cc1cccc2nc3ccccc3nc12	9.32*	i	i	i	i	i	i	i	i
CC1(C)CC2CC(C)(CN2c2ncnc3ccccc23)C1 (stereo not given)	24.5*	i	i	i	i	25.5%*	i	i	i
Cc1cc(Br)ccc1NCc1ccccn1	i	i	-6.01*	i	i	.	i	i	i	MrgX1 antag conf=i
COc1ccc(C(=O)Oc2cc(C)c(CN3CCOCC3)cc2C)cc1OC	i	i	i	i	i	.	.	.	.
COc1ccc(S(=O)(=O)N2CCN(C(=O)c3ccc([N+](=O)[O-])o3)CC2)cc1	i	i	i	i	i	.	.	.	.
COc1cnc(SC)nc1Nc1ccc(C#N)cc1	i	i	i	i	i	.	.	.	.
Cc1ccc(-c2cc(C(F)F)n3ncc(C(=O)N4CCc5ccccc54)c3n2)cc1	i	i	i	i	i	.	.	.	.
Cc1ccc(S(=O)(=O)N2CCC(C(=O)N/N=C/c3ccccc3[N+](=O)[O-])CC2)cc1	i	i	i	i	i	.	.	.	.
Cc1ccccc1C(=O)NCC(C)NC(=O)c1ccccc1C (stereo not given)	i	i	i	i	i	.	.	.	.
COc1ccc(C(C)=O)cc1Cn1cnc2c(cnn2C)c1=O	11.4*	i	i	i	i	i	i	i	i
O=C1CC(N2CCC(O)(c3ccc(Br)cc3)CC2)C(=O)N1c1ccc(Cl)cc1 (stereo not given)	i	i	-6.54*	i	i	.	i	i	i	MrgX1 antag conf=i
CC1(C)OC2C(O1)[C@@H](CO)O[C@H]2n1cnc2c(N)ncnc21 (stereo not given in full)	i	i	i	i	i	.	.	.	.

Screening data: PubChem BioAssay, Johns Hopkins Ion Channel Center
